Bioassay records (PubChem BioAssay)
Rows were chosen to be rich in hits. Some 2.6% of all compounds tested hit in one or more screens of this group.
HTRA1 inhibitor = HTRA1 serine protease inhibitors, primary screen, biochemical, fluorescence polarization, HTS. Q92743. recombinant HTRA1, FP-rhodamine activity-based probe. inhibition, % at 5.96 µM. hit rate 0.5% among 340,000; in the data active = inhibition above about 36%
Target sequence (Q92743 whole entry, looked up): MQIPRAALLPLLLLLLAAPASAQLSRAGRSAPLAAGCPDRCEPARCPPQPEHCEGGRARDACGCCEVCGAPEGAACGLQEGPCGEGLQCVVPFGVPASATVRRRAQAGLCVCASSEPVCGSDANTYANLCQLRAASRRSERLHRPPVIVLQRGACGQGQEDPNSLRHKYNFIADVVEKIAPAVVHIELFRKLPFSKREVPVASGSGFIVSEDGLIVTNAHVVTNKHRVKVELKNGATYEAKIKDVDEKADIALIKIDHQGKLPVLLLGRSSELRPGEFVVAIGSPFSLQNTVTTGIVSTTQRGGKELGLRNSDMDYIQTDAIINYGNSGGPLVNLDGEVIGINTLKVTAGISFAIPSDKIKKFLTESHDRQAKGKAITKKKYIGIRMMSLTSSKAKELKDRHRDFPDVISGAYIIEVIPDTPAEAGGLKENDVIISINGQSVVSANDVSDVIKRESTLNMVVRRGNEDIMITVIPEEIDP
TCR CD3 inh = inhibitors of human TCR-CD3 interaction, primary screen, biochemical, fluorescence, TAMRA-labeled TCR probe. inhibition, % at 9.4 µM. hit rate 0.37% among 360,000. T-cell receptor (TCR). AID 651800, 2012; in the data active = inhibition above about 19%;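 note: recombinant mutant TCR 2C K166C tagged with TAMRA read by polarization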
PRMT1 FP inh = PRMT1 methyltransferase inhibitors, primary screen, biochemical, fluorescence polarization; Protein arginine N-methyltransferase 1 (Homo sapiens), Q99873; recombinant PRMT1, activity-based probe fluorescence polarization; inhibition, % at 2.79 µM; hit rate 1.3% among 370,000; AID 652257, 2013;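 active = inhibition above about 21% made by adding two undisclosed values, limit read from the data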
SIAE inh = human SIAE inhibitors, primary screen, biochemical, fluorescence polarization, FP-Rh probe, 1536-well HTS | hit rate 0.69% among 370,000 | Sialate O-acetylesterase (Homo sapiens), Q9HAT2 | SIAE FP-Rh probe binding | inhibition, % at 9.66 µM;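 active = inhibition above a cutoff: mean of compounds within the control limits plus 3 SD of those, cut at about 17% in these data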
mABHD4 FP = ABHD4 inhibitors, primary screen, biochemical, fluorescence polarization, mouse | hit rate 0.54% among 370,000 | inhibition, % at 8.92 µM | purified mABHD4, FP-Rh probe fluorescence polarization | (Lyso)-N-acylphosphatidylethanolamine lipase (Mus musculus), Q8VD66;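 active = inhibition exceeding the mean over every tested compound plus 3 SD, cut at about 30% in these data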
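Assay system: mouse ABHD4 enzyme, wild type / Also added: fluorescent activity-based probe FP-Rh / Doses: single nominal dose of 8.92 µM, 0.89% DMSO final / Timing: 45 min compound pre-incubation plus 60 min probe step, 25 °C / Signal: FP readout, ex 525 nm / em 598 nm / Control set: S159A mutant/DMSO as 100%, compound-well median as 0%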
Large screens that a line does not name were inactive; ! = a repeat was not active.

Oc1ccc(-c2cnns2)c(O)c1	PRMT1 FP inh 23.9
COC(=O)C1=C[C@@H]([C@@H](C)[C@H](OC)c2ccccc2Br)[C@@H]2OCCC[C@H]12	none (no result: HTRA1 inhibitor, TCR CD3 inh)
NC(=O)c1ncn([C@@H]2O[C@H](C(=O)N[C@H](Cc3ccccc3)C(=O)N3CCN(c4ccc(Cl)cn4)CC3)[C@@H](O)[C@H]2O)n1	none (no result: HTRA1 inhibitor)
CC1(C)CC(=O)C(C(c2ccc(F)cc2)C2C(=O)CC(C)(C)CC2=O)C(=O)C1	none
COC(=O)c1ccc2nc(-c3ccco3)c(Cc3ccc(OC)cc3C)n2c1	PRMT1 FP inh 22 (no result: HTRA1 inhibitor)
CC(=O)c1cccc(NC(=O)CSC(=O)c2ccccc2)c1	PRMT1 FP inh 49
COc1ccc2c(Cl)c(C(=O)N/N=C/c3ccc4c(c3)OCO4)sc2c1	none
O=C(O)CCc1ccc(-c2ccccc2)n1CC(=O)O	PRMT1 FP inh 23.2
COC(=O)c1ccc(Cl)c(NC(=O)CSc2nnc(-c3ccncc3)o2)c1	none
O=c1c2c3nc4ccccc4nc3n(Cc3ccccc3)c2ncn1Cc1ccco1	PRMT1 FP inh 38
O=S(=O)(O)c1cc(O)c2ccc(Nc3ccccc3)cc2c1	TCR CD3 inh 35, PRMT1 FP inh 28, mABHD4 FP 63
O=C1C=C(O)c2cccc(O)c2C1=O	PRMT1 FP inh 25, mABHD4 FP 41
Brc1ccc(C2=CC(c3cccs3)n3ncnc3N2)cc1 (stereo not given)	PRMT1 FP inh 95
C[C@H](O)[C@@H]1CN2CCc3c([nH]c4c(-c5ccc6c(c5)OCO6)cccc34)[C@@H]2C[C@@H]1N(C)C(=O)c1ccco1	none (no result: HTRA1 inhibitor, TCR CD3 inh)
Cc1ccc2c(c1)-c1c(cnn1CC(=O)NCCc1ccc(Cl)cc1)CO2	none (no result: HTRA1 inhibitor, TCR CD3 inh)
CCOC(=O)C1CCCN(S(=O)(=O)c2ccc3c(c2)NC(=O)CO3)C1 (stereo not given)	none
NC(=O)c1c(NC(=O)C2CC=CCC2C(=O)O)sc2c1CCCCC2 (stereo not given)	PRMT1 FP inh 23
Cc1ccc(-n2c(SCC(=O)Nc3ccc(S(=O)(=O)Nc4cc(C)nc(C)n4)cc3)nnc2-c2cccs2)cc1	none (no result: HTRA1 inhibitor, TCR CD3 inh)
C=CCNC(=O)C1CC(=O)N(c2ccc(OCC(=O)Nc3ccccc3)cc2)C1 (stereo not given)	SIAE inh 18.4
CCC(CO)Nc1cccc2c1S(=O)(=O)N(Cc1cn(Cc3ccc(C(F)(F)F)cc3)nn1)Cc1ccccc1O2 (stereo not given)	none (no result: HTRA1 inhibitor, TCR CD3 inh)
COc1ccc(CC(C)NCC(O)c2ccc(O)c(NC=O)c2)cc1 (stereo not given)	TCR CD3 inh 26.6!
COc1cc(N)c2ncccc2c1Cl	mABHD4 FP 34
Fc1ccc(-c2csc(=S)[nH]2)cc1	PRMT1 FP inh 22
CCOc1cc(Br)cc(/C=C2\SC(=Nc3ccccc3)NC2=O)c1O	PRMT1 FP inh 24
COc1ccc2cc(CN(CCc3ccccc3)Cc3nnnn3Cc3ccco3)c(=O)[nH]c2c1	PRMT1 FP inh 22.1
O=[N+]([O-])c1ccc(C2CC(c3ccccc3)=Nc3ccccc3S2)cc1 (stereo not given)	PRMT1 FP inh 79
COc1ccc(CNC(=O)c2sc(=S)n(-c3ccccc3)c2N)cc1	PRMT1 FP inh 21.2
Cn1c(NCCN2CCCCC2)cc(=O)n(C)c1=O	PRMT1 FP inh 23.6
Cc1ccc(CN2CCCCC(NC(=O)C(C)(C)C)C2=O)cc1 (stereo not given)	none (no result: HTRA1 inhibitor, TCR CD3 inh)
O=C(NCC1CCN(C(=O)C(=O)c2cccs2)CC1)c1ccc2c(c1)CCO2	none (no result: HTRA1 inhibitor)
CC(=O)N1CC[n+]2c(-c3ccc(Cl)cc3)csc21	PRMT1 FP inh 78
Cc1ccccc1NC(=O)CCS(=O)(=O)c1ccccc1	none (no result: HTRA1 inhibitor, TCR CD3 inh)
CCOC(=O)c1sc(Nc2nc3c(F)cccc3s2)cc1C	none
COc1ccc2[nH]c3c(N4CCc5ccccc5C4)ncnc3c2c1	mABHD4 FP 36
CN(c1ccc(OCC(=O)OCC(=O)Nc2ccccc2)cc1)S(=O)(=O)c1ccc(F)cc1	none
COc1cccc(C2C(C(=O)Nc3ccccc3)=C(C)N=c3s/c(=C/c4ccc(OCC(=O)O)cc4)c(=O)n32)c1 (stereo not given)	PRMT1 FP inh 29.7
O=[N+]([O-])c1cccc(OC[C@@H](O)CN2CCC(C(O)(c3ccccc3)c3ccccc3)CC2)c1	none (no result: HTRA1 inhibitor, TCR CD3 inh)
COC(=O)[C@H](CC(C)C)N(CCCc1cn(Cc2ccc(C)cc2)nn1)S(=O)(=O)c1ccccc1Br	none (no result: HTRA1 inhibitor, TCR CD3 inh)
CC(C)C[C@H](NC(C)(C)C(=O)NC1CCCCC1)C(=O)NCCc1c[nH]c2ccccc12	none (no result: HTRA1 inhibitor, TCR CD3 inh)
C=CCN(C(=O)[C@@H](CCCC)[C@@H](O)c1ccc2ccccc2c1)c1ccccc1	none (no result: HTRA1 inhibitor, TCR CD3 inh)
COC(=O)C1CN(Cc2cn(Cc3ccccc3)nn2)CCS(=O)(=O)N1Cc1ccc(F)cc1 (stereo not given)	none (no result: HTRA1 inhibitor, TCR CD3 inh)
O=C(/C=C\c1ccc(-c2ccccc2)o1)c1ccccc1	PRMT1 FP inh 26.0
Cc1ccc2nc(N3C(=O)C(O)=C(C(=O)c4ccco4)C3c3ccc(O)cc3)sc2c1 (stereo not given)	PRMT1 FP inh 21.2
Cc1ccc2[nH]c3c(c2c1)CN(C(=O)CN1CCN(c2cccc(C)c2C)CC1)CC3	none
C[C@H]1[C@@H](NC(=O)c2ccc(Cl)cc2)CC[C@@]23CCCN2C(=O)CCC[C@@H]13	none (no result: HTRA1 inhibitor, TCR CD3 inh)
Cc1cc2oc(=O)sc2cc1NS(=O)(=O)c1ccccc1	PRMT1 FP inh 91.7
COc1cccc(-c2cc3nc(-c4ccccc4)cc(N4CCN(C(=O)c5ccoc5)CC4)n3n2)c1	none
O=c1oc2c3c4c(cc2s1)CCCN4CCC3	PRMT1 FP inh 75
Cc1cc2oc(=O)sc2cc1NS(=O)(=O)c1cccc2cccnc12	PRMT1 FP inh 53.6
COC(=O)c1cc(S(=O)(=O)N2CCN(C(C)=O)CC2)cn1C	none (no result: HTRA1 inhibitor, TCR CD3 inh)
C[C@@H]1O[C@@H](Oc2c(-c3cc(O)c(O)c(O)c3)oc3cc(O)cc(O)c3c2=O)[C@H](O)[C@H](O)[C@H]1O	PRMT1 FP inh 37.1
O=C(CCN1CCC(c2ccccc2)C1)c1ccccc1 (stereo not given)	none (no result: TCR CD3 inh, PRMT1 FP inh, SIAE inh, mABHD4 FP)
Cc1nc2ccc(S(=O)(=O)NCC(=O)N(C)Cc3ccc(F)cc3)cc2s1	none (no result: HTRA1 inhibitor, TCR CD3 inh)
O=C(C1CCCO1)N1CCN(S(=O)(=O)c2ccc(F)cc2)CC1 (stereo not given)	PRMT1 FP inh 24
CCCOc1ccc(-c2nc(CSCC(=O)NC3CC3)c(C)o2)cc1	none (no result: HTRA1 inhibitor, TCR CD3 inh)
COc1cc2c(ccc3cc(OC)c(OC)c(O)c32)cc1O	TCR CD3 inh 39
O=C(Nc1ccc2nc(-c3ccco3)c(-c3ccco3)nc2c1)NC1CC1	HTRA1 inhibitor 51 (no result: TCR CD3 inh, PRMT1 FP inh, SIAE inh, mABHD4 FP)
Cc1cc(C(F)F)nn1CC(=O)NC1C(=O)N2C(C(=O)O)=C(CSc3nnnn3C)CSC12 (stereo not given)	PRMT1 FP inh 24
C/C(C=NNC(=O)c1cc(-c2ccc(Cl)cc2)n[nH]1)=C\c1ccccc1	none (no result: HTRA1 inhibitor, TCR CD3 inh)
c1ccc(CSc2nnc(-c3ccco3)n2Cc2ccco2)cc1	none
O=C1C(=O)N(CCN2CCOCC2)C(c2ccc([N+](=O)[O-])cc2)/C1=C(/O)c1ccc2c(c1)OCO2 (stereo not given)	PRMT1 FP inh 22.6
CC(C)CNC(=O)C1CSCCS(=O)(=O)N1Cc1ccc(F)cc1 (stereo not given)	none (no result: HTRA1 inhibitor, TCR CD3 inh)
COc1ccc(NCc2nnc(SCC(=O)Nc3cc(C)cc(C)c3)o2)cc1	PRMT1 FP inh 24
Cc1ccc(Cn2cc(CN3[C@@H](CC(C)C)COc4cc(Br)ccc4S3(=O)=O)nn2)cc1	none (no result: HTRA1 inhibitor, TCR CD3 inh)
